Most compounds without a hit are left out; they make up all but 3.1% or so of the library.
KCNQ1 inh: inhibitors of human KCNQ1 potassium channel; P51787; CHO-K1 KCNQ1, FluxOR thallium flux fluorescence; active compounds read high; B-score at 10 µM; 310,000 compounds, 1.3% hits;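 active = compounds whose thallium flux B-score, printed positive for inhibition, exceeds three library SD while starting fluorescence stays within three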;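 note: channel opened by potassium depolarization with thallium stimulus after 20 min compound exposure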
KCNQ1 pot: potentiators or activators of human KCNQ1 potassium channel. P51787. CHO-K1 KCNQ1, thallium flux FluxOR fluorescence; active compounds read high. 310,000 compounds, 0.35% hits. B-score at 10 µM;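 active = fluorescence ratio B-score, a plate-corrected score, at least three library SD, with initial intensity B-score within 5 SD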
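assay system = KCNQ1-transfected CHO-K1 cells | medium = assay buffer with matched DMSO | probe or stimulus = depolarizing K+/Tl+ stimulus, K2SO4 and Tl2SO4 each 12.5 mM in 5x stock | dosing = single dose | incubation = dye 90 min, compound 20 min, room temperature | detection = kinetic FluxOR fluorescence, 10 s baseline plus 110 s post-stimulus | evaluation = ratio B score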
KCNK3 block: human KCNK3 channel inhibition, primary screen; O14649; CHO-KCNK3 thallium flux, FluxOR fluorescence; active compounds read low; B-score at 10 µM; 340,000 compounds, 0.84% hits; AID 602410;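 active = B-score under library mean minus 4 SD, starting fluorescence ratio at most library mean plus 5 SD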;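 note: more negative B-score means stronger inhibition of thallium flux through KCNK3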
KCNK9 inh: blocks the human KCNK9 two-pore domain potassium channel; B-score at 10 µM; HEK293 KCNK9, FluxOR thallium flux fluorescence; active compounds read low; 310,000 compounds, 1.2% hits; Q9NPC2; AID 488922;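 active = ratio B-score over 3 SD below the library mean, with starting fluorescence within 5 SD of its mean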;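 note: negative B-score means less thallium flux so channel inhibition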
Target sequence (Q9NPC2 whole entry, looked up, the tested form may be a part): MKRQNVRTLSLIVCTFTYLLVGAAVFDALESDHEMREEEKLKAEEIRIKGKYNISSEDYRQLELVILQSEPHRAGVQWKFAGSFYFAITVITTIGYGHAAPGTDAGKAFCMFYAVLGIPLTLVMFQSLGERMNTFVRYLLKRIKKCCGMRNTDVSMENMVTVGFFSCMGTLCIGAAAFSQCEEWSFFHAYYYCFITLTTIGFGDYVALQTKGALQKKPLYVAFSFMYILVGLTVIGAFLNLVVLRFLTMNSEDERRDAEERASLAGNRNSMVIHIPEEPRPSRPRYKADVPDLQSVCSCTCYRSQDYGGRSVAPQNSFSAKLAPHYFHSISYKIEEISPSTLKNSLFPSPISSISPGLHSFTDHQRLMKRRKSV
hERG protect: compounds protecting human hERG from proarrhythmic drug block; Q12809; CHO-hERG, FluxOR thallium flux, dofetilide IC70 present; activation (rescue from dofetilide block), less the hit threshold, % at 10 µM; 310,000 compounds, 0.51% hits;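 active = activation above the mean of controls blocked by dofetilide plus 5 SD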;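 note: thallium influx through hERG after potassium depolarization seen as dye fluorescence rise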
* = called active by the depositor.

What do the screens show for `Cc1nc2c(C(=O)N3CCN(c4ccccn4)CC3)cnn2c(C)c1Cc1cccc(Cl)c1`?
KCNQ1 inh: inactive; KCNQ1 pot: 7*; KCNK3 block: inactive; KCNK9 inh: inactive; hERG protect: -18

How did COc1ccc(C(=O)O)cc1S(=O)(=O)Nc1ccc(N2CCCCC2)cc1 do in these assays?
KCNK3 block: inactive

What do the screens show for `Cc1ccccc1OCC(=O)Nc1cccc(C(=O)O)c1`?
KCNQ1 inh: inactive; KCNQ1 pot: inactive; KCNK3 block: inactive; KCNK9 inh: inactive; hERG protect: 5.5*

How did CCN(CC)C(=O)[C@H]1CC(CC(=O)NCCCOC)C(=O)N2CCc3c([nH]c4ccccc34)[C@]12C (stereo partly drawn) do in these assays?
KCNK3 block: inactive

Results for Cc1ccc(N2C(=O)c3ccc(C(=O)Nc4cccnc4)cc3C2=O)c(C)c1 ?
KCNQ1 inh: inactive; KCNQ1 pot: inactive; KCNK3 block: inactive; KCNK9 inh: inactive; hERG protect: 4.7*

Results for COc1ccc(C(=O)C(c2ccccc2)N2CCOCC2)cc1 (stereo not drawn) ?
KCNQ1 inh: inactive; KCNQ1 pot: inactive; KCNK3 block: inactive; KCNK9 inh: inactive; hERG protect: -3

What do the screens show for `O=C1c2ccccc2CCCC12N=NCC2c1cccc2ccccc12` (stereo not drawn)?
KCNQ1 inh: inactive; KCNQ1 pot: inactive; KCNK3 block: inactive; KCNK9 inh: -7.6*; hERG protect: -18

What do the screens show for `Nc1ccc(Oc2ccc3c(c2)C(=O)NC3=O)cc1`?
KCNQ1 inh: inactive; KCNQ1 pot: inactive; KCNK3 block: inactive; KCNK9 inh: inactive; hERG protect: -8

What do the screens show for `O=C(CCN1N=C(c2ccccc2)CCC1=O)NCCCN1CCOCC1`?
KCNQ1 inh: inactive; KCNQ1 pot: inactive; KCNK3 block: inactive; KCNK9 inh: inactive; hERG protect: -4

Results for O=C1OC(c2ccccc2)(c2ccc(O)cc2)c2ccccc21 (stereo not drawn) ?
KCNK3 block: inactive

Results for COc1ccc(S(=O)(=O)N2CCC(C(=O)NCC3CCCCC3)CC2)cc1 ?
KCNQ1 inh: inactive; KCNQ1 pot: inactive; KCNK3 block: inactive; KCNK9 inh: inactive; hERG protect: -5

Results for O=C(NCc1ccc(F)cc1)C1CCN(S(=O)(=O)c2ccc(Br)s2)CC1 ?
KCNQ1 inh: inactive; KCNQ1 pot: inactive; KCNK3 block: inactive; KCNK9 inh: inactive; hERG protect: -11

How did C=C1[C@@H](O)[C@H](CC(C)C)N(Cc2ccccc2Br)S1(=O)=O do in these assays?
KCNK3 block: inactive

What do the screens show for `O=C1c2ccccc2NC(c2cccc([N+](=O)[O-])c2)N1CCc1ccccc1` (stereo not drawn)?
KCNQ1 inh: inactive; KCNQ1 pot: inactive; KCNK3 block: inactive; KCNK9 inh: -6.6*; hERG protect: -9

How did CCOC(=O)c1ccc(N=c2sc(C(=O)OC)cc(=O)n2CCCN2CCOCC2)cc1 do in these assays?
KCNQ1 inh: inactive; KCNQ1 pot: inactive; KCNK3 block: inactive; KCNK9 inh: inactive; hERG protect: -17

How did CCC/C=N/NC(=O)c1[nH]c2c([N+](=O)[O-])cccc2c1C do in these assays?
KCNQ1 inh: inactive; KCNQ1 pot: 16*; KCNK3 block: inactive; KCNK9 inh: inactive; hERG protect: -6

What do the screens show for `Nc1nc2n(n1)C(=O)CC(c1ccccc1[N+](=O)[O-])N2` (stereo not drawn)?
KCNQ1 inh: inactive; KCNQ1 pot: inactive; KCNK3 block: inactive; KCNK9 inh: inactive; hERG protect: -19

How did CC(C)(C)c1ccc(C(=O)C2CCCN(C(=O)c3ccccn3)C2)cc1 (stereo not drawn) do in these assays?
KCNQ1 inh: inactive; KCNQ1 pot: inactive; KCNK3 block: inactive; KCNK9 inh: inactive; hERG protect: -22

Results for CC(NC(=O)Cc1ccsc1)c1ccc(F)cc1 (stereo not drawn) ?
KCNQ1 inh: inactive; KCNQ1 pot: inactive; KCNK3 block: inactive; KCNK9 inh: inactive; hERG protect: -7

Results for CCC1([N+](=O)[O-])COC(c2ccc(Cl)cc2)OC1 (stereo not drawn) ?
KCNK3 block: inactive

Results for CCOC(=O)c1c(CSc2ccccc2)n(C)c2cc(Br)c(O)c(CN(C)C)c12 ?
KCNQ1 inh: inactive; KCNQ1 pot: inactive; KCNK3 block: inactive; KCNK9 inh: -6.7*; hERG protect: -20

Results for Cc1ccccc1-c1nnn(Cc2cccc(S(=O)(=O)N3CCOCC3)c2)n1 ?
KCNK3 block: -9*

Results for CC(C)CN(C(=O)COC(=O)c1ccc(Br)o1)c1c(N)n(Cc2ccccc2)c(=O)[nH]c1=O ?
KCNQ1 inh: inactive; KCNQ1 pot: inactive; KCNK3 block: inactive; KCNK9 inh: inactive; hERG protect: -15

How did CCOC(=O)C1CCCN(CCc2ccccc2)C1 (stereo not drawn) do in these assays?
KCNQ1 inh: inactive; KCNQ1 pot: inactive; KCNK3 block: inactive; KCNK9 inh: inactive; hERG protect: -6

Results for NNc1nc(Nc2ccc([N+](=O)[O-])cc2)nc(N2CCCCCC2)n1 ?
KCNQ1 inh: 6*; KCNQ1 pot: inactive; KCNK3 block: inactive; KCNK9 inh: inactive; hERG protect: -5

What do the screens show for `O=C1C(Cl)=C(NCCN2CCCCC2)C(=O)c2ccccc21`?
KCNQ1 inh: 6*; KCNQ1 pot: inactive; KCNK3 block: inactive; KCNK9 inh: inactive; hERG protect: -21

How did Cc1cc(C(=O)CCC(=O)NCC(=O)Nc2c(C)cccc2C)c(C)s1 do in these assays?
KCNK3 block: inactive

What do the screens show for `CCC(C)(C)n1nnnc1C(c1ccc(C)cc1)N(Cc1ccco1)Cc1cccs1` (stereo not drawn)?
KCNQ1 inh: inactive; KCNQ1 pot: inactive; KCNK3 block: inactive; KCNK9 inh: -6.9*; hERG protect: -3

What do the screens show for `O=C(N1CCN(c2ccccn2)CC1)N1c2ccccc2Sc2ccccc21`?
KCNQ1 inh: inactive; KCNQ1 pot: inactive; KCNK3 block: inactive; KCNK9 inh: -7.6*; hERG protect: -9

Results for CC(OC(=O)C1CC1)C(=O)Nc1cc(Cl)cc(Cl)c1 (stereo not drawn) ?
KCNK3 block: -8.7*

How did CS(=O)(=O)N(CCc1ccccc1)CC(=O)Nc1ccc2c(c1)OCO2 do in these assays?
KCNQ1 inh: inactive; KCNQ1 pot: inactive; KCNK3 block: inactive; KCNK9 inh: -7.9*; hERG protect: -8

Assay outcomes as filed in PubChem BioAssay.
